For data set [1], the system named is Mus musculus. Description: Analgesic activity in Swiss CD mouse at 32 mg/kg, ip measured 0.5 hr post treatment by hot-plate method relative to control. It is filed as functional. Conditions: route intraperitoneal. An outline of the steps: (§1)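 Male mice, about 20 g, dosed ip in saline. Each mouse was dropped into a glass cylinder on an aluminium plate held at 57 °C. Latency to the first flick of a hind foot was timed at 0.5 and 2 h post-dose, with a 10-s cutoff. At least ten mice per dose. Percent control = mean latency ÷ mean control latency × 100; 200% was the lower bound of activity.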

The test system of data set [2] is Mus musculus. Description: Analgesic activity in Swiss CD mouse at 32 mg/kg, ip measured 2 hrs post treatment by hot-plate method relative to control. It is filed as functional. Conditions: route intraperitoneal. The method in brief: as §1
For orientation: Thermal pain tests record how soon the animal reacts.

Data set [3] has as its system Mus musculus. Description: Analgesic activity in Swiss CD mouse assessed as elevation of response latency at 32 mg/kg, ip measured 0.5 hr post treatment by tail flick method relative to control. The conditions noted are these: route intraperitoneal. It is filed as functional. The method in brief:
(§2)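 Male mice, about 20 g, dosed ip in saline (solution or suspension). High-intensity heat was focused on the tail, and latency to a sudden tail flick was timed, with a 10-s cutoff. Tests ran at 0.5 and 2 h post-dose, with at least ten mice per dose. Percent control = mean latency ÷ mean control latency × 100; 200% was the lower bound of activity.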

The test system of data set [4] is Mus musculus. Description: Analgesic activity in Swiss CD mouse assessed as elevation of response latency at 32 mg/kg, ip measured 2 hrs post treatment by tail flick method relative to control. It is filed as functional. Conditions: route intraperitoneal. The method in brief:
as §2

Data set [5] can be described thus: Toxicity in ip dosed Swiss CD mouse measured 0.5 to 2 hrs post treatment. It is filed as organism-based. Conditions: in vivo.
Data set [6] relates to Mus musculus. Description: Analgesic activity in Swiss CD mouse at 100 mg/kg, ip measured 0.5 hr post treatment by hot-plate method relative to control. The conditions noted are these: route intraperitoneal. It is filed as functional. The method in brief:
as §1

Data set [7] relates to Mus musculus. Description: Analgesic activity in Swiss CD mouse at 100 mg/kg, ip measured 2 hrs post treatment by hot-plate method relative to control. It is filed as functional. Conditions: route intraperitoneal. The method in brief: as §1
Data set [8] deals with Mus musculus. Description: Analgesic activity in Swiss CD mouse assessed as elevation of response latency at 100 mg/kg, ip measured 0.5 hr post treatment by tail flick method relative to control. Format: functional. Conditions: route intraperitoneal. The method in brief: as §2
The subject of data set [9] is Mus musculus. Description: Analgesic activity in Swiss CD mouse assessed as elevation of response latency at 100 mg/kg, ip measured 2 hrs post treatment by tail flick method relative to control. It is filed as functional. Conditions: route intraperitoneal. The method in brief:
as §2

Data set [10] relates to Rattus norvegicus. Description: Analgesic activity in Sprague-Dawley CD rat at 32 mg/kg, ip measured 0.5 to 2 hrs post treatment by flinch-jump method relative to control. Format: functional, organism-based. Set-up: dose 32 mg/kg. The method in brief:
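Male rats, 200-300 g, dosed ip (saline solution or suspension). A single rising series of 1-s foot shocks was given just before and at 0.5 and 2 h after dosing. The minimum shock intensity (mA) evoking each behaviour was recorded. No response at the 2.2-mA level counted as activity. At least five rats per dose.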

Data set [11] has as its system Rattus norvegicus. Description: Neuroleptic activity in ip dosed Sprague-Dawley CD rat assessed as reversal of amphetamine-induced stereotypy compound administered 1hr prior challenge. It is filed as functional. The method in brief: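 Rats dosed ip, then given amphetamine sulfate 5 mg/kg 1 h later. The ED50 is the dose that reverses the amphetamine-induced stereotypy.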

Calls of active or inactive are those of the source.

Turning to `CNCC1=Cc2c(Cl)ccc(OC)c2CC1.Cl`, the Activity with Mus musculus [1] was 139%; with Mus musculus [2], 120%; in the data set on Mus musculus [3], 163%; in the data set with Mus musculus [4] it was 127%. Moreover, the LD50 – broadly, the dose expected to kill half of the subjects tested – in data set [5] stood at 32 mg/kg.
With `COc1ccc(Cl)c2c1CCC(CN1CCC(O)(c3ccccc3)CC1)=C2.Cl`, the Activity came to 249% in the data set on Mus musculus [6], 175% in the data set on Mus musculus [7], 196% in the data set on Mus musculus [8] and 158% in the data set with Mus musculus [9].
For the compound `CCN(CC)C(=O)C1CCCN(CC2=Cc3c(Cl)ccc(OC)c3CC2)C1.Cl.O` (stereo unspecified), the Activity came to 107% with Mus musculus [6], 175% in the data set with Mus musculus [7], 250% with Mus musculus [8] and 214% in the data set on Mus musculus [9]. Further, the result in the data set with Rattus norvegicus [10] was inactive.
In the case of `COc1ccc(Cl)c2c1CCC(CN1CCN(c3cccc(C(F)(F)F)c3)CC1)=C2.O`, the Activity was 167% in the data set with Mus musculus [6], 149% in the data set on Mus musculus [7], 119% with Mus musculus [8] and 118% in the data set on Mus musculus [9].
The like results for `CCC(=O)OC1CCN(CC2=Cc3c(Cl)ccc(OC)c3CC2)CC1.Cl` were, in that order, 95%, 101%, 237% and 179%.
The like results for `C=CCN1CCN(CC2=Cc3c(Cl)ccc(OC)c3CC2)CC1.Cl` were, in that order, 164%, 127%, 159% and 137%.
As to `Cc1cc(C)c2c(c1)C=C(CN1CCCC1)CC2.Cl`, the Activity is listed as 126% in the data set with Mus musculus [1], 120% in the data set with Mus musculus [2], 124% with Mus musculus [3] and 126% in the data set with Mus musculus [4]. In addition, the LD50 in [5] came to 32 mg/kg.
In the case of `COc1ccc(F)c2c1CCC(CN1CCCC1)=C2.Cl`, the Activity in the data set on Mus musculus [1] is given as 183%; in the data set on Mus musculus [2], 149%; in the data set on Mus musculus [3] it was 170%; in the data set on Mus musculus [4] it was 141%. In addition, in [5], the median lethal dose (LD50) is 32 mg/kg.
As to `COc1ccc(Cl)c2c1CCC(CNCC1CC1)=C2.Cl`, the Activity in the data set with Mus musculus [6] came to 224%; in the data set with Mus musculus [7], 171%; with Mus musculus [8], 203%; with Mus musculus [9], 162%.
With `COc1ccc2c(c1)C=C(CN1CCCC1)CC2`, the Activity is 114% in the data set on Mus musculus [6], 98% with Mus musculus [7], 149% in the data set on Mus musculus [8] and 129% in the data set with Mus musculus [9].
Consider `COc1ccc(Cl)c2c1CCC(CN1CCN(c3ccc(Cl)cc3)CC1)=C2`, for which the Activity in the data set with Mus musculus [6] was determined as 202%; in the data set with Mus musculus [7] it was 160%; in the data set with Mus musculus [8], 184%; in the data set with Mus musculus [9], 159%.
For `COc1ccc(Cl)c2c1CCC(CN1CCCCC1)=C2.Cl`, the Activity in the data set with Mus musculus [6] came out at 155%; in the data set with Mus musculus [7] it was 127%; in the data set with Mus musculus [8], 212%; in the data set on Mus musculus [9], 167%.
In the case of `COc1ccc(Cl)c2c1CCC(CN1CCC(O)(c3ccc(Cl)cc3)CC1)=C2.O=S(=O)(O)O`, the Activity in the data set with Mus musculus [6] turned out to be 177%; with Mus musculus [7], 102%; with Mus musculus [8] it was 162%; in the data set on Mus musculus [9], 123%.
Consider `Br.COc1cccc2c1CCC(CN1CCCC1)=C2`, for which the Activity in the data set on Mus musculus [1] was 129%; with Mus musculus [2] it was 103%; with Mus musculus [3] it was 80%; in the data set with Mus musculus [4], 90%. Also, the LD50 in [5] was determined as 32 mg/kg.
Turning to `COc1ccc(Cl)c2c1CCC(CN1CCN(CCO)CC1)=C2`, the Activity was determined as 249% in the data set with Mus musculus [6], 236% with Mus musculus [7], 187% in the data set on Mus musculus [8] and 191% in the data set on Mus musculus [9].
Take `COc1ccc(Cl)c2c1CCC(CN1CCC(c3ccccc3)CC1)=C2.O`: the Activity with Mus musculus [6] was 233%; in the data set with Mus musculus [7] it was 171%; with Mus musculus [8], 109%; in the data set on Mus musculus [9], 106%.
Turning to `COc1ccc(C)c2c1CCC(CN1CCCC1)=C2.Cl`, the Activity in the data set on Mus musculus [1] was 177%; with Mus musculus [2] it was 145%; in the data set with Mus musculus [3] it was 177%; with Mus musculus [4], 135%. The compound further displayed an LD50 in data set [5] of 32 mg/kg.
As for `CNC(=O)C1CCN(CC2=Cc3c(Cl)ccc(OC)c3CC2)CC1.Cl.O`, the Activity in the data set on Mus musculus [6] is on record as 221%; in the data set on Mus musculus [7], 167%; in the data set with Mus musculus [8], 208%; in the data set on Mus musculus [9] it was 166%.
The like results for `C=CCNCC1=Cc2c(Cl)ccc(OC)c2CC1.Cl` were, in that order, 158%, 115%, 131% and 108%.
With `COc1cc2c(cc1OC)CCC(CN1CCCC1)=C2.Cl`, the Activity amounted to 173% in the data set with Mus musculus [6], 135% in the data set with Mus musculus [7], 101% with Mus musculus [8] and 95% with Mus musculus [9].
The like results for `COc1ccc(N2CCN(CC3=Cc4c(Cl)ccc(OC)c4CC3)CC2)cc1` were, in that order, 129%, 120%, 131% and 123%.
For `CCOC(=O)N1CCN(CC2=Cc3c(Cl)ccc(OC)c3CC2)CC1.Cl`, in that order: 274%, 233%, 223% and 199%.
As for `CN1CCN(CC/C=C2/c3ccccc3Sc3ccc(S(=O)(=O)N(C)C)cc32)CC1` [THIOTHIXENE], in the data set on Rattus norvegicus [11], the ED50 (as a rule, the midpoint of the dose-response relation) is 0.32 mg/kg.
With `COc1ccc(Cl)c2c1CCC(CN1CCCC(C(N)=O)C1)=C2.Cl` (stereo unspecified), the Activity was determined as 197% with Mus musculus [6], 170% in the data set on Mus musculus [7], 91% in the data set on Mus musculus [8] and 106% in the data set with Mus musculus [9]. Besides, the result in the data set on Rattus norvegicus [10] was inactive.
`COc1ccc(Cl)c2c1CCC(CN1CCC(C(=O)N3CCOCC3)CC1)=C2.Cl`: the Activity in the data set with Mus musculus [6] is given as 107%; in the data set on Mus musculus [7], 95%; in the data set on Mus musculus [8], 162%; in the data set on Mus musculus [9], 133%.
With `COc1ccc(Cl)c2c1CCC(CN1CCN(S(N)(=O)=O)CC1)=C2.Cl`, the Activity in the data set on Mus musculus [6] stood at 123%; with Mus musculus [7], 109%; in the data set on Mus musculus [8] it was 104%; in the data set with Mus musculus [9], 88%.
The like results for `COc1ccc(Cl)c2c1CCC(CN1CCN(C)CC1)=C2` were, in that order, 274%, 218%, 198% and 137%.
With `COc1ccc(Cl)c2c1CCC(CN1CCC(C(=O)N3CCCCC3)CC1)=C2.Cl.O`, the Activity with Mus musculus [6] was found to be 170%; in the data set with Mus musculus [7], 124%; in the data set on Mus musculus [8] it was 235%; with Mus musculus [9] it was 149%.
As for `COc1ccc(Cl)c2c1CCC(CN1CCC(C)CC1)=C2.Cl`, the Activity in the data set with Mus musculus [1] is reported as 158%; in the data set with Mus musculus [2] it was 135%; with Mus musculus [3] it was 128%; in the data set with Mus musculus [4], 115%. The compound further returned an LD50 in data set [5] of 32 mg/kg.
As for `COc1ccc(Cl)c2c1CCC(CN1CCC(O)CC1)=C2.Cl`, the Activity in the data set with Mus musculus [6] was 174%; in the data set on Mus musculus [7] it was 142%; with Mus musculus [8], 239%; in the data set with Mus musculus [9], 180%.
For `CCC(=O)O[C@](Cc1ccccc1)(c1ccccc1)[C@H](C)CN(C)C` [PROPOXYPHENE], the Activity is 139% in the data set with Mus musculus [6], 138% in the data set on Mus musculus [7], 169% with Mus musculus [8] and 146% in the data set with Mus musculus [9].
For `COc1ccc(Cl)c2c1CCC(CN1CCC(C(C)=O)(c3ccccc3)CC1)=C2.Cl`, in that order: 143%, 124%, 134% and 122%.
Consider `COc1ccc(OC)c2c1C=C(CN1CCCC1)CC2.Cl`, for which the Activity in the data set on Mus musculus [1] is 177%; in the data set with Mus musculus [2] it was 132%; in the data set on Mus musculus [3], 111%; in the data set on Mus musculus [4], 99%. Besides, in data set [5], the LD50 was determined as 32 mg/kg.
On to `COc1ccc(Cl)c2c1CCC(CN1CCC(C(=O)NC3CCCCC3)CC1)=C2`, for which the Activity with Mus musculus [6] is 107%; in the data set on Mus musculus [7], 95%; in the data set on Mus musculus [8], 219%; in the data set with Mus musculus [9], 154%.
For `COc1ccc2c(c1)CCC(CN1CCCC1)=C2.Cl`, in that order: 96%, 103%, 92% and 92%.

For the origin of these results see ChEMBL document CHEMBL3243935, “Analgesic and tranquilizing activity of 5,8-disubstituted 2-aminomethyl-3,4-dihydronaphthalenes” (J Med Chem, 1978).
